Source: ChEMBL document CHEMBL1833941, “Structural requirement of arylindolylpropenones as anti-bladder carcinoma cells agents” (Bioorg Med Chem, 2011)
Calls of active or inactive are those of the source. The calls are words filed in the database; no cut-off is given here.

Legend:
RT-112 [1] = experiment: Antiproliferative activity against human RT112 cells after 48 hrs by MTT assay; type: functional, cell-based; conditions: RT-112, 48 h
Summary of the method: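 RT112 bladder carcinoma cells in RPMI 1640 with 10% FCS and 2 mM glutamine, 37 °C, 5% CO2. Seeded 3×10^3 cells/well, treated after 24 h with a concentration series for 48 h; DMSO vehicle control. MTT 3 h at 37 °C, formazan dissolved in DMSO, A570 with 650 nm reference. Survival relative to vehicle (100%); IC50 from dose-response curves; triplicates, three independent experiments.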

RT-112 [2] = experiment: Cell cycle arrest in human RT112 cells by accumulation of cells at G2+M phase at 4 uM after 12 hrs by propidium iodide-staining-based flow cytometry (reference value: 14%); type: functional
RT-112 [3] = experiment: Cell cycle arrest in human RT112 cells by accumulation of cells at G2+M phase at 4 uM after 24 hrs by propidium iodide-staining-based flow cytometry (reference value: 14%); type: functional
RT-112 [4] = experiment: Induction of apoptosis in human RT112 cells assessed as hypodiploid DNA at sub-G1 phase after 48 hrs by propidium iodide-staining-based flow cytometry; type: functional, cell-based
Summary of the method: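 Same PI/RNase flow cytometry as the cell cycle work in RT112 cells, with treatment extended to 48 h. Apoptosis scored as a hypodiploid (sub-G1) DNA peak; DMSO vehicle as control.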

RT-112 [5] = experiment: Cell cycle arrest in human RT112 cells by accumulation of cells at G2/M phase at 3 uM after 12 hrs by propidium iodide-staining-based flow cytometry (reference value: 14%); type: functional
RT-112 [6] = experiment: Cell cycle arrest in human RT112 cells by accumulation of cells at G1 phase at 3 uM after 12 hrs by propidium iodide-staining-based flow cytometry (reference value: 69%); type: functional
RT-112 [7] = experiment: Cell cycle arrest in human RT112 cells by accumulation of cells at S phase at 3 uM after 12 hrs by propidium iodide-staining-based flow cytometry (reference value: 17%); type: functional
RT-112 [8] = experiment: Cell cycle arrest in human RT112 cells by accumulation of cells at G2+M phase at 3 uM after 24 hrs by propidium iodide-staining-based flow cytometry (reference value: 14%); type: functional

| Compound | IC50 (RT-112 [1]) [µM] | also measured |
| --- | --- | --- |
| Cn1cc(/C=C/C(=O)c2cn(C)c3ccccc23)c2ccccc21 | 63 |  |
| Cn1ccc2cc(/C=C/C(=O)c3cn(C)c4ccccc34)ccc21 | 4 | Activity (RT-112 [2]): 65%; Activity (RT-112 [3]): 34%; Activity (RT-112 [4]): Active |
| COc1cc(OC)c(C(=O)/C=C/c2ccc3c(ccn3C)c2)c(OC)c1 | 54.3 |  |
| COc1cc(/C=C/C(=O)c2cn(C)c3ccccc23)cc(OC)c1OC | 42.4 |  |
| Cn1cc(C(=O)/C=C/c2ccccc2F)c2ccccc21 | 28.7 |  |
| CN1CCN(c2ccc(/C=C/C(=O)c3cn(C)c4ccccc34)cc2)CC1 | 11.7 |  |
| CN1CCN(c2ccccc2/C=C/C(=O)c2cn(C)c3ccccc23)CC1 | 26.4 |  |
| COc1cc(OC)c(/C=C/C(=O)c2cn(C)c3ccc(OC)cc23)c(OC)c1 | 3.1 | Activity (RT-112 [5]): 91%; Activity (RT-112 [6]): 5%; Activity (RT-112 [7]): inactive; Activity (RT-112 [8]): Active; Activity (RT-112 [4]): Active |
| COc1cc(OC)c(/C=C/C(=O)c2cn(C)c3ccccc23)c(OC)c1 | 3.2 | Activity (RT-112 [5]): 74%; Activity (RT-112 [6]): 16%; Activity (RT-112 [7]): inactive; Activity (RT-112 [8]): Active; Activity (RT-112 [4]): Active |
| CN(C)c1ccc(/C=C/C(=O)c2cn(C)c3ccccc23)cc1 | 7.5 |  |
| Cn1cc(C(=O)/C=C/c2c(Cl)cccc2Cl)c2ccccc21 | 7.8 |  |
| COc1cccc(OC)c1/C=C/C(=O)c1cn(C)c2ccccc12 | 47.4 |  |
| Cn1cc(C(=O)/C=C/c2ccccc2)c2ccccc21 | 30.6 |  |
| COc1ccc(/C=C/C(=O)c2cn(C)c3ccccc23)c(OC)c1 | 57.7 |  |
| COc1cc(OC)c(/C=C/C(=O)c2cn(C)c3ccc(C(=O)O)cc23)c(OC)c1 | 86.1 |  |
